The text below walks through data of ChEMBL document CHEMBL1145931, “Synthesis of a prodrug designed to release multiple inhibitors of the epidermal growth factor receptor tyrosine kinase and an alkylating agent: a novel tumor targeting concept” (J Med Chem, 2003).

The test system of one series is NIH3T3. Briefly: Inhibition of serum stimulated NIH3T3 cell proliferation. It counts as functional, cell-based. The note with it: Mus musculus. The method, boiled down:
(§1)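 Cells were kept in DMEM with 10% FBS, grown to 70% confluence, PBS-washed and serum-starved for 24 h. They were then exposed to drug plus serum for 72 h, with DMSO at most 0.2%. Growth was measured by SRB staining after TCA fixation, OD 492 nm. IC50s are means from three experiments.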

Series [1] is described as follows: Inhibition of serum stimulated HER-14 (EGF-receptor expressing) cell proliferation. It counts as functional. The method, boiled down:
as §1

Series [2] in a line: Half-life period in RPMI. It counts as ADME. To be noted: RPMI medium. Put shortly:
(§2)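 Compound dissolved in a minimal amount of DMSO and diluted into RPMI-1640 with 10% FBS. Absorbance was monitored spectrophotometrically in a UV cell held at 37 °C. Half-life came from a one-phase exponential decay curve fit. Each value is from a single experiment.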

Series [3] in a line: Inhibition of serum stimulated NIH3T3/neu (ErbB2/neu expressing) cell proliferation. It counts as functional. Put shortly:
as §1

Series [4] in a line: Half-life period in phosphate buffered saline (PBS). It counts as ADME.
Series [5] has as its target Epidermal growth factor receptor (Homo sapiens) (UniProt P00533). Briefly: Inhibition of epidermal growth factor receptor tyrosine kinase (EGFR TK).
Series [6] can be described thus: Half-life period in phosphate buffered saline (PBS); Not active. To be noted: buffer. It counts as ADME.
A short description of series [7]: Half-life period in RPMI; Not active. It counts as ADME. The method, boiled down:
as §2

Epidermal growth factor receptor (Homo sapiens), sequence (P00533 whole entry, looked up): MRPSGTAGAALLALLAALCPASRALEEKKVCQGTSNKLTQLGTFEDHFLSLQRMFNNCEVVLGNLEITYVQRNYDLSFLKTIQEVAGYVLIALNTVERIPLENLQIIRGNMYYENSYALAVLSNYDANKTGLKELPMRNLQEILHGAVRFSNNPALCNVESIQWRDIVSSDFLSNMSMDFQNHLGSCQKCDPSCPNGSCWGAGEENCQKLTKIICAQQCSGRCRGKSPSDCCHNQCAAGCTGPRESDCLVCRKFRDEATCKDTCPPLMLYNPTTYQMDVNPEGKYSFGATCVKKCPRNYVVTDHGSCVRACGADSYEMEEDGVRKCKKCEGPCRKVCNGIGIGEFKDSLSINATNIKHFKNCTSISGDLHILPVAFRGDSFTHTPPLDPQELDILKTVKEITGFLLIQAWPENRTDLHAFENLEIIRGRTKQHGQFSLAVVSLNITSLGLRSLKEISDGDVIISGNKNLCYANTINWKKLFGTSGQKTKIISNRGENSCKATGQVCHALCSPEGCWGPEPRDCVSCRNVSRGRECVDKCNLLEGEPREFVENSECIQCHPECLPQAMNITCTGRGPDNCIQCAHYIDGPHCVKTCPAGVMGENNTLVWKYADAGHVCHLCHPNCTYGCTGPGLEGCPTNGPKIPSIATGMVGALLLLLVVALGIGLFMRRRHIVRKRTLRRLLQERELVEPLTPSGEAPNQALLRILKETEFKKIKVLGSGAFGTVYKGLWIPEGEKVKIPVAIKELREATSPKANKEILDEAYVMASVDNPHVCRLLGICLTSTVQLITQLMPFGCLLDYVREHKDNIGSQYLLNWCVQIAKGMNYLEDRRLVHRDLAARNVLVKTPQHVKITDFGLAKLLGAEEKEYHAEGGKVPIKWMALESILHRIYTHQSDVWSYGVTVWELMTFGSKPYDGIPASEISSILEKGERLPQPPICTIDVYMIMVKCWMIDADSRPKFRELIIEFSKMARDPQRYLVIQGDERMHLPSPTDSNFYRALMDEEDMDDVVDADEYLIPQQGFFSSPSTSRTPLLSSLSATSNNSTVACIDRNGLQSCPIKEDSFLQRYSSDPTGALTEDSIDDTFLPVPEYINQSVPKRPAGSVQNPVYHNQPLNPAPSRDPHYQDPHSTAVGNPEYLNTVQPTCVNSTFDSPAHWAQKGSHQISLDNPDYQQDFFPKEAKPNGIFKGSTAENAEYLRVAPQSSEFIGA

Take `C/N=N/Nc1ccc2ncnc(Nc3cccc(C)c3)c2c1`: the IC50 (in general, the point on the concentration scale where inhibition reaches its midpoint) in the series on NIH3T3 worked out at 125 µM; in series [1], 28.9 µM; in series [3], 16.5 µM. Further, the half-life (usually the time in which the quantity being followed falls by half) in series [2] amounted to 0.583 h; in series [4] it was 1.15 h.
As for `C/N=N/Nc1ccc2ncnc(Nc3cccc(Br)c3)c2c1`, the IC50 with NIH3T3 was found to be 150 µM; in series [1], 8.8 µM; in series [3] it was 0.09 µM. Besides, the half-life in series [2] is 0.633 h; in series [4] it was 1.13 h.
On the same counts, the results for `CN(CO)/N=N/c1ccc2ncnc(Nc3cccc(Br)c3)c2c1` are 12.8 µM, 2.1 µM, 0.09 µM, 0.667 h and 1.17 h.
For `COc1cc2ncnc(Nc3cccc(Cl)c3)c2cc1OC.Cn1nnc2c(C(O)O)ncn2c1=O`, the IC50 is 39.4 µM in the series on NIH3T3, 6.2 µM in series [1] and 1.1 µM in series [3].
Turning to `CC(=O)OCN(C)/N=N/c1ccc2ncnc(Nc3cccc(Br)c3)c2c1`, the IC50 with NIH3T3 is 15.4 µM; in series [1], 3.4 µM; in series [3], 0.21 µM; in series [5] it was 0.13 µM. For the same compound, the half-life in series [2] amounted to 0.7 h; in series [4], 1.4 h.
For `CC(=O)N(C)/N=N/c1ccc2ncnc(Nc3cccc(C)c3)c2c1`, the IC50 worked out at 200 µM in the series on NIH3T3, 149 µM in series [1], 60.6 µM in series [3] and 0.578 µM in series [5]. Further, the half-life in series [2] and in series [4] was more than 3.33 h each time.
With `Nc1ccc2ncnc(Nc3cccc(Br)c3)c2c1`, the IC50 in the series with NIH3T3 was found to be 14.5 µM; in series [1], 10.4 µM; in series [3] it was 0.42 µM. In addition, the NA result in series [6] and in series [7] was “Not Active” in each case.
`COc1cc2ncnc(Nc3cccc(Cl)c3)c2cc1OC` [TYRPHOSTIN AG-1478]: the IC50 worked out at 28.6 µM in the series on NIH3T3, 9.8 µM in series [1] and 4 µM in series [3].
